Measurements from ChEMBL document CHEMBL4622841, “Structural modifications of indolinones bearing a pyrrole moiety and discovery of a multi-kinase inhibitor with potent antitumor activity” (Bioorg Med Chem, 2020).
Active and inactive are the calls of the source. The rule behind the calls is not given here.

Tests used:
MKN-74 [1] = test: Induction of apoptosis in human MKN74 cells assessed as necrotic cells at 1 uM incubated for 72 hrs by Annexin-V-FITC/propidium iodide staining-based flow cytometric analysis (reference value: 6.29%); assay type: functional
MKN-74 [2] = test: Induction of apoptosis in human MKN74 cells assessed as necrotic cells at 0.3 uM incubated for 72 hrs by Annexin-V-FITC/propidium iodide staining-based flow cytometric analysis (reference value: 6.29%); assay type: functional
[3] = target: Platelet-derived growth factor receptor beta (Homo sapiens, UniProt P09619); test: Inhibition of N-terminal GST-fused human PDGFRbeta cytoplasmic domain (557 to 1106 (end) residues) expressed in baculovirus expression system using FAM-labeled peptide and ATP as substrate preincubated for 10 mins followed by substrate addition measured after 1 hr by mobility shift assay
Platelet-derived growth factor receptor beta, sequence (P09619 whole entry, the tested form may be a part): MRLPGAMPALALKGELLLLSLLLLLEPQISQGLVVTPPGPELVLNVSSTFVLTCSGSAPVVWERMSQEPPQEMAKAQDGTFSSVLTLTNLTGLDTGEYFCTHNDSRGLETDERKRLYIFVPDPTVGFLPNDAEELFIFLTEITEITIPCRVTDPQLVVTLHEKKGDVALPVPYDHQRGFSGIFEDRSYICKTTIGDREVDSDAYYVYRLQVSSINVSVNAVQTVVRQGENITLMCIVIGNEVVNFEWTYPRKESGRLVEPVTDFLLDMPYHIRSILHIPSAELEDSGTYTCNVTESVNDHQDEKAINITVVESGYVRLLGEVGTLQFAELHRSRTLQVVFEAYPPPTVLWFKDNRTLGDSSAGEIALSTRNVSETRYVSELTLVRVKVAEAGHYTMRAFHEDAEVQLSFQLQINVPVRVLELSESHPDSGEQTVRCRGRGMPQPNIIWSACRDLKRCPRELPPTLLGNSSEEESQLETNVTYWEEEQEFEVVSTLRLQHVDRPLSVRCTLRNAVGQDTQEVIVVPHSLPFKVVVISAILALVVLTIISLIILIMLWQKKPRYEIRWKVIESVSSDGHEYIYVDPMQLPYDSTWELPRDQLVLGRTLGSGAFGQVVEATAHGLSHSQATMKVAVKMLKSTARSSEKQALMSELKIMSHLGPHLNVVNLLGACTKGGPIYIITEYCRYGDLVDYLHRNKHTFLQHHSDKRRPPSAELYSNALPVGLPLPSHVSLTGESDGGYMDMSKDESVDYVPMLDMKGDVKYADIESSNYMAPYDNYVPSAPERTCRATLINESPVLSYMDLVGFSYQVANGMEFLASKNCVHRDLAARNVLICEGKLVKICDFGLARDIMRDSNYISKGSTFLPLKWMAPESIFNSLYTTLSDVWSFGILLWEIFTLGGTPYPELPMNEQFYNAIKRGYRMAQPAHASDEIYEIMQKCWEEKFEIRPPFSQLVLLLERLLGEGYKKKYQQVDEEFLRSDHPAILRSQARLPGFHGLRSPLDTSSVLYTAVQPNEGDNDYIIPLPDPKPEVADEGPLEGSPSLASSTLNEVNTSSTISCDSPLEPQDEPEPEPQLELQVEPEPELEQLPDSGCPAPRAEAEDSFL

[4] = Inhibition of GST-tagged human recombinant VEGFR3 cytoplasmic domain (800 to 1297 residues) Q890H/V1128L/H1146R mutant expressed in baculovirus expression system using FAM-labeled peptide and ATP as substrate preincubated for 10 mins followed by substrate addition measured after 1 hr by mobility shift assay
[5] = Inhibition of N-terminal GST-tagged human recombinant PDGFRalpha D842I mutant expressed in baculovirus-infected Sf9 cells using FAM-labeled peptide and ATP as substrate preincubated for 10 mins followed by substrate addition measured after 1 hr by mobility shift assay
[6] = target: Mast/stem cell growth factor receptor Kit (Homo sapiens, UniProt P10721); test: Inhibition of c-Kit (unknown origin) using FAM-labeled peptide and ATP as substrate preincubated for 10 mins followed by substrate addition measured after 1 hr by mobility shift assay
Mast/stem cell growth factor receptor Kit, sequence (P10721 whole entry): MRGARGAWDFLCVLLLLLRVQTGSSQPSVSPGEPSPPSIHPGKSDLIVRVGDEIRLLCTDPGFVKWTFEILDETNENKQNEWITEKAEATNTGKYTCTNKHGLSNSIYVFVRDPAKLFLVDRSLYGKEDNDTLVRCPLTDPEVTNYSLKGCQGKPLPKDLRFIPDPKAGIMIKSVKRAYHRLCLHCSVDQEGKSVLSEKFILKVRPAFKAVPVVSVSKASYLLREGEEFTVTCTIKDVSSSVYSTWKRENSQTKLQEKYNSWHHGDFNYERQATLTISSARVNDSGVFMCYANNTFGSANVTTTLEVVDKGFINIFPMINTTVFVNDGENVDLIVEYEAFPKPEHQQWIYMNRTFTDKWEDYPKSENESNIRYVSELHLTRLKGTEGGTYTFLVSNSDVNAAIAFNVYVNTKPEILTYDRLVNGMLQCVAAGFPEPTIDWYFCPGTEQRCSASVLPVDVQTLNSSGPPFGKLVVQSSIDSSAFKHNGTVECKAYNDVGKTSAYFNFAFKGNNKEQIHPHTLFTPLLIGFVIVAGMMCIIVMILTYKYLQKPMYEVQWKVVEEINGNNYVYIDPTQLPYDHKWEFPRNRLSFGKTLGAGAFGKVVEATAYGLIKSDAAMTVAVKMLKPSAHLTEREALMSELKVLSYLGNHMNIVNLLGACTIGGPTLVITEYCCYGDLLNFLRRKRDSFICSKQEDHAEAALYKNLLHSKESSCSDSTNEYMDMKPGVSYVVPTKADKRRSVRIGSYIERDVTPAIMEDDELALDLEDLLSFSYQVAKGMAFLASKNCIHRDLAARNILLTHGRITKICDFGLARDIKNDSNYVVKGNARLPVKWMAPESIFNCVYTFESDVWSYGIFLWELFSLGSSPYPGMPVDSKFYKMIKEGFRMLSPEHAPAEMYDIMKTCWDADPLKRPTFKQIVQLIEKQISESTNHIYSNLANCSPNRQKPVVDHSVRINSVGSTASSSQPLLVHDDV

[7] = target: Cyclin-dependent kinase 4 (Homo sapiens, UniProt P11802); test: Inhibition of CDK4 (unknown origin) using FAM-labeled peptide and ATP as substrate preincubated for 10 mins followed by substrate addition measured after 1 hr by mobility shift assay
Cyclin-dependent kinase 4, sequence (P11802 whole entry): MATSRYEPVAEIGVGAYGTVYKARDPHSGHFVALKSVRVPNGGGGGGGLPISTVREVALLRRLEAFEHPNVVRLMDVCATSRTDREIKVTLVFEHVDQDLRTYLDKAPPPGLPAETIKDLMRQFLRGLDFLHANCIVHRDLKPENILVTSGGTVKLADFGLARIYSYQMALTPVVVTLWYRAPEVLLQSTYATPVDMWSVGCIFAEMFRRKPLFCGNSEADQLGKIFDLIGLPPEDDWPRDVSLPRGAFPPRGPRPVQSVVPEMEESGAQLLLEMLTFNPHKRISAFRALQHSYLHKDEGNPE

[8] = target: T1, Serine/threonine-protein kinase B-raf (Homo sapiens, UniProt P15056); test: Inhibition of B-Raf (unknown origin) using FAM-labeled peptide and ATP as substrate preincubated for 10 mins followed by substrate addition measured after 1 hr by mobility shift assay
T1 sequence (P15056 whole entry): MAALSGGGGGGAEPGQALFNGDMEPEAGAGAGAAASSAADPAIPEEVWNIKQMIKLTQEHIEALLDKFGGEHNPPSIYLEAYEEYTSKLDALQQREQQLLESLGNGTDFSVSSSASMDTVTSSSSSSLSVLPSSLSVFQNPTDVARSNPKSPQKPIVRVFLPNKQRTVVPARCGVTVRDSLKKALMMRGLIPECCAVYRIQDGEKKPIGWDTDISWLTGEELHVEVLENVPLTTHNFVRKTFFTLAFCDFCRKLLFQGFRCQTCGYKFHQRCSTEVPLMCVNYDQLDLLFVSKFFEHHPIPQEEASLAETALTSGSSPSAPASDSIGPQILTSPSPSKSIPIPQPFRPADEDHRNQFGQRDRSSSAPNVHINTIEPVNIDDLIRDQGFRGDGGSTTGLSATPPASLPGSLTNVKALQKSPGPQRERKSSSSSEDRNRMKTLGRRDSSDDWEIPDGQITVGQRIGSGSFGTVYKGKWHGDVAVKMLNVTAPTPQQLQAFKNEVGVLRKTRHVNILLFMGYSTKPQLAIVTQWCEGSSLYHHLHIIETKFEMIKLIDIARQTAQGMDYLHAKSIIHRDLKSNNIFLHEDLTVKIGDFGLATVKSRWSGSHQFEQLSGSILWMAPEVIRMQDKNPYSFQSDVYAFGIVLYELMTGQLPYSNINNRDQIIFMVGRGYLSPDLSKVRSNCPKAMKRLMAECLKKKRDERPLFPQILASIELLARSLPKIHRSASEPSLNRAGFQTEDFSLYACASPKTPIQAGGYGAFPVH

[9] = target: T1, Serine/threonine-protein kinase B-raf; test: Inhibition of B-Raf (unknown origin) at 1 uM using FAM-labeled peptide and ATP as substrate preincubated for 10 mins followed by substrate addition measured after 1 hr by mobility shift assay
HT-29 [10] = test: Inhibition of receptor tyrosine kinase in human HT-29 cells assessed as reduction in AKT phosphorylation at Ser473 residue after 24 hrs by Western blotting analysis; assay type: cell-based
Method in brief: (§1)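 Cells cultured overnight, then treated with compound at different concentrations for 24 h. About 1×10⁶ cells harvested and immunoblotted for p-AKT (Ser473), AKT, p-ERK (Thr202/Tyr204), ERK, with GAPDH as loading control. Detection by chemiluminescence and gel imaging. Blots shown are representative of several experiments.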

HepG2 [11] = test: Inhibition of receptor tyrosine kinase in human HepG2 cells assessed as reduction in AKT phosphorylation at Ser473 residue after 24 hrs by Western blotting analysis; assay type: cell-based; method in brief: as §1
HT-29 [12] = test: Inhibition of receptor tyrosine kinase in human HT-29 cells assessed as reduction in ERK phosphorylation at Thr202/Tyr204 residues at 3 uM after 24 hrs by Western blotting analysis; assay type: cell-based; method in brief: as §1
HepG2 [13] = test: Inhibition of receptor tyrosine kinase in human HepG2 cells assessed as reduction in ERK phosphorylation at Thr202/Tyr204 residues at 3 uM after 24 hrs by Western blotting analysis; assay type: cell-based; method in brief: as §1
MKN-74 [14] = test: Inhibition of colony formation in human MKN74 cells measured after 14 days by crystal violet staining-based assay; assay type: functional, cell-based
Method in brief: (§2)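 Cells plated and exposed to test agent at a range of concentrations for 14 days, then colonies counted. Colony formation expressed relative to vehicle-treated cells as mean ± SEM. Significance versus vehicle by unpaired two-tailed Student's t-test.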

HepG2 [15] = test: Inhibition of colony formation in human HepG2 cells measured after 14 days by crystal violet staining-based assay; assay type: functional, cell-based; method in brief: as §2
HT-29 [16] = test: Induction of apoptosis in human HT-29 cells assessed as early apoptotic cells at 0.3 uM incubated for 72 hrs by Annexin-V-FITC/propidium iodide staining-based flow cytometric analysis (reference value: 3.18%); assay type: functional
HT-29 [17] = test: Induction of apoptosis in human HT-29 cells assessed as late apoptotic cells at 0.3 uM incubated for 72 hrs by Annexin-V-FITC/propidium iodide staining-based flow cytometric analysis (reference value: 6.12%); assay type: functional
HT-29 [18] = test: Induction of apoptosis in human HT-29 cells assessed as late apoptotic cells at 1 uM incubated for 72 hrs by Annexin-V-FITC/propidium iodide staining-based flow cytometric analysis (reference value: 6.12%); assay type: functional
HT-29 [19] = test: Induction of apoptosis in human HT-29 cells assessed as early apoptotic cells at 3 uM incubated for 72 hrs by Annexin-V-FITC/propidium iodide staining-based flow cytometric analysis (reference value: 3.18%); assay type: functional
MKN-74 [20] = test: Induction of apoptosis in human MKN74 cells assessed as early apoptotic cells at 0.3 uM incubated for 72 hrs by Annexin-V-FITC/propidium iodide staining-based flow cytometric analysis (reference value: 1.98%); assay type: functional
MKN-74 [21] = test: Induction of apoptosis in human MKN74 cells assessed as late apoptotic cells at 1 uM incubated for 72 hrs by Annexin-V-FITC/propidium iodide staining-based flow cytometric analysis (reference value: 12.42%); assay type: functional
HepG2 [22] = test: Induction of apoptosis in human HepG2 cells assessed as late apoptotic cells at 1 uM incubated for 72 hrs by Annexin-V-FITC/propidium iodide staining-based flow cytometric analysis (reference value: 2.89%); assay type: functional
HepG2 [23] = test: Induction of apoptosis in human HepG2 cells assessed as early apoptotic cells at 3 uM incubated for 72 hrs by Annexin-V-FITC/propidium iodide staining-based flow cytometric analysis (reference value: 1.08%); assay type: functional
HepG2 [24] = test: Induction of apoptosis in human HepG2 cells assessed as late apoptotic cells at 3 uM incubated for 72 hrs by Annexin-V-FITC/propidium iodide staining-based flow cytometric analysis (reference value: 2.89%); assay type: functional
HUVEC [25] = test: Induction of apoptosis in human HUVEC cells assessed as late apoptotic cells at 0.3 uM incubated for 48 hrs by Annexin-V-FITC/propidium iodide staining-based flow cytometric analysis (reference value: 3.48%); assay type: functional
HUVEC [26] = test: Induction of apoptosis in human HUVEC cells assessed as late apoptotic cells at 1 uM incubated for 48 hrs by Annexin-V-FITC/propidium iodide staining-based flow cytometric analysis (reference value: 3.48%); assay type: functional
HUVEC [27] = test: Induction of apoptosis in human HUVEC cells assessed as early apoptotic cells at 3 uM incubated for 48 hrs by Annexin-V-FITC/propidium iodide staining-based flow cytometric analysis (reference value: 3.63%); assay type: functional
HUVEC [28] = test: Induction of apoptosis in human HUVEC cells assessed as late apoptotic cells at 3 uM incubated for 48 hrs by Annexin-V-FITC/propidium iodide staining-based flow cytometric analysis (reference value: 3.48%); assay type: functional
[29] = Half life in human liver microsomes; assay type: ADME, Microsome
MKN-74 [30] = test: Induction of apoptosis in human MKN74 cells assessed as viable cells at 3 uM incubated for 72 hrs by Annexin-V-FITC/propidium iodide staining-based flow cytometric analysis (reference value: 76.84%); assay type: functional; conditions: MKN-74, 72 h, read-out: Activity

For `COC(=O)c1ccc2c(c1)NC(=O)/C2=C(\Nc1ccc(-n2c(C)ccc2CN2CCN(C)CC2)cc1)c1ccccc1`, the Activity (MKN-74 [1]) was 4.52%, the Activity (MKN-74 [2]) was 6.48% and the IC50 [3] was 9.9 nM. The IC50 [4] was 6.3 nM, the IC50 [5] was 7 nM and the IC50 [6] was 17 nM. For the same compound, the IC50 [7] was greater than 1000 nM, the IC50 [8] was greater than 1000 nM and the inhibition [9] was “inactive”. For the same compound, the inhibition (HT-29 [10]) was “Dose-dependent effect”, the inhibition (HepG2 [11]) was “Dose-dependent effect” and the inhibition (HT-29 [12]) was “Active”. For the same compound, the inhibition (HepG2 [13]) was “Active”, the inhibition (MKN-74 [14]) was “Dose-dependent effect” and the inhibition (HepG2 [15]) was “Dose-dependent effect”. It also gave an Activity (HT-29 [16]) of 3.35%, an Activity (HT-29 [17]) of 11.99% and an Activity (HT-29 [18]) of 37.8%. The Activity (HT-29 [19]) was 0.54%, the Activity (MKN-74 [20]) was 2.41% and the Activity (MKN-74 [21]) was 22.1%. It also gave an Activity (HepG2 [22]) of 61.54%, an Activity (HepG2 [23]) of 16.52% and an Activity (HepG2 [24]) of 64.56%. It also gave an Activity (HUVEC [25]) of 2.76%, an Activity (HUVEC [26]) of 3.09% and an Activity (HUVEC [27]) of 55.63%. For the same compound, the Activity (HUVEC [28]) was 9.06%, the half-life [29] was 21.2 min and the viability at 3 µM (MKN-74 [30]) was 8.53%.
